Experimental data: ChEMBL document CHEMBL4513216, “Probing the Open Global Health Chemical Diversity Library for Multistage-Active Starting Points for Next-Generation Antimalarials” (ACS Infect Dis, 2020)

Test: Toxicity liver stage against HepG2, at 10uM
Format: cell-based
Design: test concentration 10 uM, cell line HepG2-A16-CD81EGFP
Settings: human, HepG2-A16-CD81EGFP cells; read-out: INHIBITION
How it was run: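 Uninfected HepG2-A16-CD81EGFP cells, 3 × 10^3 per well, 1536-well, plated on prespotted compound at 10 μM final, parasite-free screening media added to match infected plates; puromycin 10 μM positive, DMSO 0.5% negative; run in parallel with 48 h PbLuc assay at 37 °C, 5% CO2; viability by CellTiter-Glo luminescence, normalized to controls.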

O=C(c1cc(CC2(NCC3CCCCC3)COC2)no1)N1CCCCC1
cytotoxicity at 10 µM: 5.35%

COCCNc1ccc(-c2noc([C@@H]3CCCN3)n2)cn1
cytotoxicity at 10 µM: -1.57%

CN(Cc1ccccc1)C(=O)Cn1nc(N2CCOCC2)ccc1=O
cytotoxicity at 10 µM: 9.55%

c1ccc(CN2Cc3ccnn3CC(COCc3cccnc3)C2)nc1 (configuration not stated)
cytotoxicity at 10 µM: -146%

O=C(c1ccc(Cl)cc1)N1CCc2nc(C(=O)N3CCCC3)sc2CC1
cytotoxicity at 10 µM: 8.04%

CCN1C(=O)C2(CCOCC2)c2cc(NC(=O)c3cnccn3)ccc21
cytotoxicity at 10 µM: -2.98%

CCN(CC)Cc1nnc2sc(-c3cc(C(C)C)[nH]n3)nn12
cytotoxicity at 10 µM: -7.02%

O=c1[nH]nc(-c2cccs2)c2sc(N3CCOCC3)nc12
cytotoxicity at 10 µM: 9.28%

CN(C(=O)Cn1nc(-c2ccc(Br)cc2)ccc1=O)C1CCS(=O)(=O)C1 (configuration not stated)
cytotoxicity at 10 µM: 4.38%

COC(=O)N1CCc2ccc(NC(=O)c3cn(C)nn3)cc2C1
cytotoxicity at 10 µM: -1.3%

COCC(=O)N1CCC(c2nc3ccc(-c4ccccc4)cn3n2)CC1
cytotoxicity at 10 µM: -0.555%

CC(C)n1cc(S(=O)(=O)N2CCSCC2)cn1
cytotoxicity at 10 µM: 6.64%

COc1cc2cc(C(=O)N[C@@H](C)C(=O)O)n(C)c2c(OC)c1OC
cytotoxicity at 10 µM: 12.5%

CCS(=O)(=O)Nc1ccn(Cc2cccc(Cl)c2)n1
cytotoxicity at 10 µM: -4.49%

CCC(C)c1noc(C2CCN(C(=O)c3cccs3)CC2)n1 (configuration not stated)
cytotoxicity at 10 µM: -12.8%

Cc1ccc2c(c1)C(=O)NCC1(CCN(C(=O)c3csc(C)c3)CC1)O2
cytotoxicity at 10 µM: -27.7%

COC(=O)Cc1cn2cc(C(F)(F)F)ccc2n1
cytotoxicity at 10 µM: 9.21%

CN1CCOC(C(=O)Nc2nc(-c3ccc(Cl)cc3)n[nH]2)C1 (configuration not stated)
cytotoxicity at 10 µM: -4.34%

O=C(C1CC1)N(CCc1ccccc1)C1CCOC1 (configuration not stated)
cytotoxicity at 10 µM: -6.93%

N#Cc1ccc(CN2CCCCC2Cn2cncn2)c(F)c1 (configuration not stated)
cytotoxicity at 10 µM: -1.34%

CN(C)Cc1nc(C(C)(C)NC(=O)c2nc3ccccc3s2)no1
cytotoxicity at 10 µM: 8.61%

CCc1ncc2c(n1)CN(c1nnc(C)c(C)c1C#N)CC2
cytotoxicity at 10 µM: -134%

CCS(=O)(=O)CC(C)N(C)C(=O)COc1ccccc1C#N (configuration not stated)
cytotoxicity at 10 µM: -3.51%

Cc1ccccc1CS(=O)(=O)c1nnc(N2CCOCC2)s1
cytotoxicity at 10 µM: -9.61%

O=C(NC1CC1)C1CCCN(c2cccc(C(F)(F)F)n2)C1 (configuration not stated)
cytotoxicity at 10 µM: 2.43%

COc1cc(OC)cc(C2CCN(CC(=O)NCC(F)(F)F)C2)c1 (configuration not stated)
cytotoxicity at 10 µM: 2.29%

COc1cc(C)nc(N2CCN(C(=O)CCc3cccs3)CC2)n1
cytotoxicity at 10 µM: 5.77%

COC(=O)C(C)(C)NC(=O)C1CC(=O)N(CC(F)(F)F)C1 (configuration not stated)
cytotoxicity at 10 µM: -141%

Cc1cnn(CC2CCCN2CC(=O)NCc2ccccn2)c1 (configuration not stated)
cytotoxicity at 10 µM: -5%

CC(C)c1cc(C(=O)NC2CCN(CC(N)=O)CC2)nn1C(C)(C)C
cytotoxicity at 10 µM: -6.95%

COc1ccccc1C(NC(=O)C1CCC1)c1noc(C)n1 (configuration not stated)
cytotoxicity at 10 µM: 0.338%

Cc1nc(CCNC(=O)NC(C)c2ccc3c(c2)OCCO3)cs1 (configuration not stated)
cytotoxicity at 10 µM: -1.18%

COCc1ccccc1CNC(=O)CNc1cccc(Cl)c1OC
cytotoxicity at 10 µM: 6.39%

CC(=O)N(Cc1ccoc1)C1CCCCC1
cytotoxicity at 10 µM: -2.86%

CSc1nsc(NC(=O)N(C)Cc2ccc3c(c2)OCO3)n1
cytotoxicity at 10 µM: -10.4%

COc1ccccc1COCC(O)CN(C)c1ccc(C)cc1C (configuration not stated)
cytotoxicity at 10 µM: 9.6%

FC(F)Oc1ccc(NCc2nc(C3CC3)no2)c(OC(F)F)c1
cytotoxicity at 10 µM: 4.19%

CC(CC(=O)Nc1ncn(CC(=O)N2CCCCCC2)n1)C1CC1 (configuration not stated)
cytotoxicity at 10 µM: 5.75%

CC(C)(C)NC(=O)C1CSCN1C(=O)CCc1ccco1 (configuration not stated)
cytotoxicity at 10 µM: -6.77%

NC(=O)C1CCN(CCCNC(=O)Nc2nccs2)CC1
cytotoxicity at 10 µM: -0.287%

O=C(NCCn1ccnc1)c1csc2c1CCCC2
cytotoxicity at 10 µM: -1.34%

Cc1cc(CNC(=O)CCc2ccc(S(N)(=O)=O)cc2)no1
cytotoxicity at 10 µM: 7.81%

COCCC(=O)Nc1cc(CC(C)(C)C)n[nH]1
cytotoxicity at 10 µM: 3.97%

CN1CCN(c2ncccc2CNc2ncccc2C#N)CC1
cytotoxicity at 10 µM: 15.4%

COc1cccc(C2CCCN2C(=O)c2cc3c([nH]c2=O)CCC3)c1 (configuration not stated)
cytotoxicity at 10 µM: -12%

CC(O)CC(C)(C)CNC(=O)NCc1cccc(-n2ccnc2)c1 (configuration not stated)
cytotoxicity at 10 µM: -3.34%

CN(C)C1CCN(C(=O)NCc2ccccc2Cn2cncn2)CC1
cytotoxicity at 10 µM: -8.15%

Cc1noc(C(C)C)c1C(=O)NS(=O)(=O)c1ccc(Cl)cc1
cytotoxicity at 10 µM: -8.59%

Cc1ccc(CN2C[C@H](OCC3CCN(C)CC3)[C@H]3COC[C@H]32)o1
cytotoxicity at 10 µM: 6.19%

O=C(NCC1Cn2nnc(-c3ccccc3)c2CO1)c1ccc[nH]1 (configuration not stated)
cytotoxicity at 10 µM: -1.2%

Cc1cc(N2CCC3(CCC(=O)N(CC4CC4)C3)CC2)ncn1
cytotoxicity at 10 µM: -7.8%

CC(C)Oc1cc(N2CCCC(O)C2)nc(N)n1 (configuration not stated)
cytotoxicity at 10 µM: -0.796%

Cc1cc(C(=O)N(C)Cc2ccoc2)c(NC(=O)C(C)(C)C)s1
cytotoxicity at 10 µM: 12.1%

Cc1ccc(C)c(NC(=O)N2C[C@H](N(C)C)C[C@H]2CO)c1
cytotoxicity at 10 µM: -0.861%

COCc1c(C(=O)N2CCCC(N(C)Cc3ccccc3)C2)noc1C (configuration not stated)
cytotoxicity at 10 µM: -16.8%

COc1ccccc1N1CCN(C(=O)CCc2nncn2C)C(C)C1 (configuration not stated)
cytotoxicity at 10 µM: 16%

CC(C)S(=O)(=O)N1CCOC(CCc2ccccc2)C1 (configuration not stated)
cytotoxicity at 10 µM: -4.53%

O=c1cc(N2CCCCC2)cnn1CC(O)C(F)(F)F (configuration not stated)
cytotoxicity at 10 µM: 12.3%

O=C1CC2(CCCC2)CC(=O)N1CCn1cnnc1
cytotoxicity at 10 µM: -0.54%

CN1CC2(CCN(C(=O)c3cn4cccnc4n3)CC2)CC1=O
cytotoxicity at 10 µM: -7.72%

CC(C)CN1CC2(CCN(C(=O)C(O)c3cccc(Cl)c3)CC2)CC1=O (configuration not stated)
cytotoxicity at 10 µM: -1.45%

CN(Cc1cccc(-n2cccn2)c1)Cc1cccs1
cytotoxicity at 10 µM: -7.54%

COC[C@@H]1CCCN1C(=O)c1cc(-c2ccc(OC)cc2)n[nH]1
cytotoxicity at 10 µM: 13.2%

CCc1nc(C)c(CC(=O)N2CCC3(CC2)OCCCC3OC)c(=O)[nH]1 (configuration not stated)
cytotoxicity at 10 µM: -0.506%

COc1cncc(-n2nc(C)c(CC(C)=O)c2C)c1
cytotoxicity at 10 µM: -12.8%

CNC(=O)CNC(=O)CC1C(=O)NCCN1Cc1ccccc1C (configuration not stated)
cytotoxicity at 10 µM: -2.88%

COc1ccc(-c2nc(CN(C)Cc3nncn3C)c(C)o2)c(C)c1C
cytotoxicity at 10 µM: -8.87%

O=C(CN1CCOCS1(=O)=O)NCCc1ccc(Cl)cc1
cytotoxicity at 10 µM: -5.14%

CC(C)CN1CCN(Cc2nc3ccccc3[nH]2)[C@H]2CS(=O)(=O)C[C@H]21
cytotoxicity at 10 µM: 14.4%

COC(=O)c1ccc2ccn(CC3CCCO3)c(=O)c2c1 (configuration not stated)
cytotoxicity at 10 µM: -15.8%

COC1CCCN(C(=O)Nc2nc(C)n(C)n2)C1 (configuration not stated)
cytotoxicity at 10 µM: 16.3%

CC(C)N1CCC(N2CCN(C3CCC3)CC2CCO)CC1 (configuration not stated)
cytotoxicity at 10 µM: -12.5%

COC(=O)N1CC(C)=C(C)CN1C(=O)Nc1cccc(Cl)c1
cytotoxicity at 10 µM: 0.359%

CC(C)n1cc(CN2CCCN(C(=O)C3CCOC3)CC2)cn1 (configuration not stated)
cytotoxicity at 10 µM: -8.45%

N#Cc1ccccc1N1CCCN(C(=O)CCc2cccs2)CC1
cytotoxicity at 10 µM: -1.27%

Cc1nc(C(C)C)sc1C(=O)NCCNc1ncccc1C#N
cytotoxicity at 10 µM: -2.55%

CCS(=O)(=O)N1C[C@H]2CN(Cc3cccnc3)C(=O)[C@H]2C1
cytotoxicity at 10 µM: -17.8%

O=C(c1cnoc1)N1CCC[C@]2(C[C@H](Oc3ncccc3F)CO2)C1
cytotoxicity at 10 µM: -10.2%

CS(=O)(=O)N1CC[C@H]2[C@H](C[C@@H](Cn3cncn3)N2CC2CC2)C1
cytotoxicity at 10 µM: -6.25%

O=C1N(c2cccnc2)CCC12CCCN(Cc1ccoc1)C2 (configuration not stated)
cytotoxicity at 10 µM: -1.6%

CCN1CCC2(CCN(Cc3nccs3)CC2)C1=O
cytotoxicity at 10 µM: -0.311%

O=C(c1cc(Cl)c[nH]c1=O)N1C[C@H]2CC[C@@H](C1)N(Cc1ccccc1)C2
cytotoxicity at 10 µM: -113%
